{
  "source": "PubChem BioAssay AID720574",
  "about": "(Broad Institute, 2013)",
  "note": "Values joined by “and” are separate entries in the source; they are usually repeats but may differ in a detail not shown here. Equal values may be shown once. The campaign covered roughly 96,000 compounds. About 140 (0.15%) were called active. For the sample, actives were picked, then their nearest neighbours and some compounds at random. Values without a mark were called inactive.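 How the source made its calls: active means mean replicate inhibition above about 25%, with at least 55% of replicates also reaching it (limit read from the data, passing the limit was not always enough); inconclusive means only one of those two conditions met; inactive means neither condition met.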",
  "data": [
    {"target": "Lysine-specific demethylase 4C (Homo sapiens) (UniProt Q9H3R0)", "sequence (Q9H3R0 2-372 limits assumed)": "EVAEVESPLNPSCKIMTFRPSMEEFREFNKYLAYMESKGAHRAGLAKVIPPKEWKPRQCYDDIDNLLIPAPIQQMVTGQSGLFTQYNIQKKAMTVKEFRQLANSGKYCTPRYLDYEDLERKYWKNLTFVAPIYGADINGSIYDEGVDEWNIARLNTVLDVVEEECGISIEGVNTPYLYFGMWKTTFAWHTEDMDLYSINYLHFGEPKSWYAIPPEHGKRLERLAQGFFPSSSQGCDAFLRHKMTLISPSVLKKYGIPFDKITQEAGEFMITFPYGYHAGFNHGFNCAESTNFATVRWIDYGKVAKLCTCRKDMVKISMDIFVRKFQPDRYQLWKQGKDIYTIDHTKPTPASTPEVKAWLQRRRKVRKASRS", "experiment": "KDM4C H3K9me3 demethylation inhibition – biochemical, single concentration HTS, primary screen (AID 720574)", "settings": "GST-KDM4C 2-372, H3K9me3 peptide, LANCE TR-FRET; at 12.5 µM; active compounds read high", "summary_of_the_method": "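System – N-terminal GST-fused human GASC-1 (KDM4C) fragment, residues 2-372 · Input – enzyme final amount 10 nM · Technique – LANCE TR-FRET, Eu antibody, ULight-streptavidin, EDTA, ex 340 nm, em 618/671 nm · Medium – HEPES buffer, pH 7.5, plus ascorbate · Incubation – enzyme reaction 30 min, then detection 60 min, both room temperature · Reagent – H3K9me3 peptide with Fe(II)/2OG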", "values": [
      {"compound": "CC(C)NC(=O)N(C)C[C@@H]1OCCCC[C@@H](C)Oc2ccc(NC(=O)NC3CCCCC3)cc2C(=O)N([C@@H](C)CO)C[C@@H]1C", "inhibition": "0.134%"},
      {"compound": "Cc1noc(C)c1NC(=O)N(C)C[C@@H]1OCCCC[C@H](C)Oc2ccc(NC(=O)c3ccccc3)cc2C(=O)N([C@@H](C)CO)C[C@@H]1C", "inhibition": "1.18%"},
      {"compound": "COc1ccccc1CNC(=O)C[C@H]1C[C@@H]2c3cc(NC(=O)Nc4ccccc4F)ccc3O[C@@H]2[C@H](CO)O1", "inhibition": "-9.36%"},
      {"compound": "O=C(C1CCCC1)N1CC(=O)N2[C@@H](CO)[C@H](c3ccc(C#CC4CCCC4)cc3)[C@@H]2C1", "inhibition": "0.0785%"},
      {"compound": "COc1ccc2c3c(n(C)c2c1)[C@@H](CO)N(C(=O)Nc1ccc(F)cc1)CC31CN(C(=O)NC(C)C)C1", "inhibition": "-0.434%"},
      {"compound": "CCC(=O)Nc1ccc2c(c1)C(=O)N(C)[C@H]1CC[C@H](CC(=O)NCC3CCCCC3)O[C@H]1CO2", "inhibition": "-0.841%"},
      {"compound": "O=C(Nc1ccccc1)N1CC(=O)N2[C@@H](CO)[C@H](c3ccc(C#CC4CCCC4)cc3)[C@@H]2C1", "inhibition": "0.422%"},
      {"compound": "CN1CCN(C(=O)C[C@H]2CC[C@@H]3[C@H](COC[C@@H](O)CN3CC3CCCC3)O2)CC1", "inhibition": "6.35%"},
      {"compound": "C[C@@H]1CN([C@@H](C)CO)S(=O)(=O)c2ccc(-c3ccccc3F)cc2O[C@H]1CN(C)Cc1cncnc1", "inhibition": "5.07%"},
      {"compound": "COCC(=O)N1[C@H](CO)[C@H](c2ccccc2)C12CN(C(=O)NC1CCCCC1)C2", "inhibition": "0.705%"},
      {"compound": "O=C(C[C@@H]1CC[C@@H]2[C@H](COC[C@H](O)CN2Cc2cccc(C(F)(F)F)c2)O1)NCc1ccc(F)cc1", "inhibition": "3.72%"},
      {"compound": "COCc1cn(CC[C@@H]2CC[C@@H](NC(=O)Cc3cccnc3)[C@@H](CO)O2)nn1", "inhibition": "1.27%"},
      {"compound": "Cc1cccc(S(=O)(=O)N2C[C@@H]3[C@H](c4ccccc42)[C@H](CO)N3CC2CCOCC2)c1", "inhibition": "-0.667%"},
      {"compound": "C/C=C/c1ccc([C@H]2[C@@H](CO)N(C(=O)C3CC3)[C@@H]2CNC(=O)NC(C)C)cc1", "inhibition": "0.927%"},
      {"compound": "C/C=C/c1ccc([C@@H]2[C@H](CO)N(CC3CCOCC3)C23CN(S(=O)(=O)CC)C3)cc1", "inhibition": "0.162%"},
      {"compound": "CCCNC(=O)N1CC2(C1)[C@H](c1ccccc1)[C@@H](CO)N2C(=O)C1CC1", "inhibition": "1.13%"},
      {"compound": "CC(C)(C)[S@@](=O)N1Cc2cc(C(=O)N3CCOCC3)nc(-c3cccc(-c4ccc(C#N)cc4)c3)c2[C@H]1CCO", "inhibition": "1.6%"},
      {"compound": "Cc1ccc(S(=O)(=O)N[C@H]2CC[C@@H](CC(=O)N3CCc4ccccc4C3)O[C@H]2CO)cc1", "inhibition": "0.126%"},
      {"compound": "NCC[C@H]1CC[C@H](NC(=O)C2CC2)[C@@H](CO)O1", "inhibition": "0.258%"},
      {"compound": "Cc1ccccc1S(=O)(=O)N1[C@H](CO)[C@@H](c2ccc(-c3ccccc3)cc2)[C@@H]1C#N", "inhibition": "-3.67%"},
      {"compound": "CN1c2ccc(-c3cccc(F)c3)cc2[C@H]2[C@H](CCN2C(=O)C2CCCC2)[C@@H]1CO", "inhibition": "5.91%"},
      {"compound": "CO[C@H]1CN(C)C(=O)c2ccc(NC(=O)C3CC3)cc2OC[C@H](C)N(CCc2ccccc2)C[C@@H]1C", "inhibition": "0.468%"},
      {"compound": "C[C@@H]1CN([C@@H](C)CO)S(=O)(=O)c2ccc(C#Cc3ccc(F)cc3)cc2O[C@@H]1CN(C)CC1CC1", "inhibition": "-2.29%"},
      {"compound": "CN1C(=O)c2cc(NC(=O)C3CCCC3)ccc2OC[C@@H]2O[C@@H](CC(=O)NCCc3ccncc3)CC[C@@H]21", "inhibition": "1.45%"},
      {"compound": "C[C@H]1CN([C@@H](C)CO)C(=O)c2cc(C#Cc3ccccc3F)cnc2O[C@H]1CN(C)C", "inhibition": "28.4% (active)"},
      {"compound": "C[C@H](CO)N1C[C@H](C)[C@@H](CN(C)Cc2ccc(-c3ccccc3)cc2)Oc2ccc(NC(=O)Cn3cnnn3)cc2C1=O", "inhibition": "-1.72%"},
      {"compound": "Cc1ccc(S(=O)(=O)N(C)C[C@@H]2OCCCC[C@@H](C)Oc3ccc(NC(=O)Nc4ccc(C(F)(F)F)cc4)cc3C(=O)N([C@@H](C)CO)C[C@@H]2C)cc1", "inhibition": "1.16%"},
      {"compound": "COc1ccc(S(=O)(=O)N[C@H]2CC[C@H](CCn3cc(C(C)C)nn3)O[C@@H]2CO)cc1", "inhibition": "0.0615%"},
      {"compound": "COc1ccc2c3c([nH]c2c1)[C@@H](CO)N(C(=O)Nc1ccc(F)cc1)CC31CN(S(C)(=O)=O)C1", "inhibition": "-0.649%"},
      {"compound": "O=C(c1ccncc1)N1C[C@@H]2[C@H](c3ccccc31)[C@H](CO)N2C(=O)c1ccncc1", "inhibition": "-0.987%"},
      {"compound": "O=C(C[C@@H]1C=C[C@@H](NC(=O)c2cccnc2)[C@H](CO)O1)NCc1ccncn1", "inhibition": "1.05%"},
      {"compound": "COCC(=O)Nc1ccc2c(c1)[C@H]1C[C@@H](CC(=O)NCc3ccccc3F)O[C@H](CO)[C@H]1O2", "inhibition": "1.67%"},
      {"compound": "CN(C)CC(=O)N1CC2(C1)[C@H](c1ccccc1)[C@@H](CO)N2C(=O)C1CCCCC1", "inhibition": "-0.237%"},
      {"compound": "O=C(C[C@@H]1C[C@@H]2c3cc(NS(=O)(=O)c4ccccc4)ccc3O[C@@H]2[C@@H](CO)O1)NC1CCCCC1", "inhibition": "-0.944%"},
      {"compound": "CO[C@H]1CN(C)C(=O)c2ccc(NC(=O)Cc3ccccc3)cc2OC[C@@H](C)N(C(C)=O)C[C@H]1C", "inhibition": "-0.332%"},
      {"compound": "CCC(=O)Nc1ccc2c(c1)C(=O)N(C)C[C@@H](OC)[C@@H](C)CN(C(=O)CN(C)C)[C@@H](C)CO2", "inhibition": "1.55%"},
      {"compound": "CN(C)CC(=O)Nc1ccc2c(c1)[C@H]1C[C@@H](CC(=O)NCc3ccc(Cl)cc3)O[C@@H](CO)[C@H]1O2", "inhibition": "-0.979%"},
      {"compound": "COc1ccc2c3c(n(C)c2c1)[C@H](CO)N(C(=O)NC(C)C)CC31CN(CC2CCCCC2)C1", "inhibition": "-0.934%"},
      {"compound": "COc1ccc(-c2cn(CC[C@H]3CC[C@@H](N)[C@H](CO)O3)nn2)cc1", "inhibition": "-0.108%"},
      {"compound": "O=C(Nc1ccccc1F)N[C@@H]1CC[C@@H](CCNC(=O)C2CC2)O[C@H]1CO", "inhibition": "-1.05%"},
      {"compound": "CC(C)NC(=O)N1[C@H](CNC(=O)CN(C)C)[C@@H](c2ccccc2)[C@@H]1CO", "inhibition": "-0.351%"},
      {"compound": "COc1ccc2c3c(n(C)c2c1)[C@@H](CO)N(C(C)=O)CC31CCN(C(=O)C2CC2)CC1", "inhibition": "-0.393%"},
      {"compound": "CCCC(=O)Nc1ccc2c(c1)OC[C@H](C)N(C(=O)C1CCCC1)C[C@@H](C)[C@H](OC)CN(C)C2=O", "inhibition": "0.661%"},
      {"compound": "C/C=C/c1ccc([C@H]2[C@@H](CO)N(C(C)=O)[C@H]2CN(C)S(C)(=O)=O)cc1", "inhibition": "1.96%"},
      {"compound": "O=C(C[C@H]1C=C[C@H](NC(=O)C2CCC2)[C@H](CO)O1)NCCCN1CCOCC1", "inhibition": "1.01%"},
      {"compound": "CN1C(=O)c2cc(NC(=O)C3CCC3)ccc2OC[C@@H]2O[C@@H](CC(=O)NCCc3ccncc3)CC[C@H]21", "inhibition": "1.45%"},
      {"compound": "COc1ccc(-c2cnc3c(c2)C(=O)N([C@H](C)CO)C[C@@H](C)[C@H](CN(C)C(=O)Cc2ccncc2)O3)cc1", "inhibition": "-0.262%"},
      {"compound": "CO[C@@H]1CN(C)C(=O)c2ccc(NC(=O)NC(C)C)cc2OC[C@@H](C)N(Cc2ccc(-c3ccccn3)cc2)C[C@H]1C", "inhibition": "0.434%"},
      {"compound": "CN(C)Cc1cn(CC[C@H]2CC[C@@H](NS(=O)(=O)c3ccccc3)[C@H](CO)O2)nn1", "inhibition": "0.714%"},
      {"compound": "C[C@H](CO)N1C[C@H](C)[C@@H](CN(C)S(=O)(=O)c2ccccc2)Oc2ncc(C#Cc3ccccc3F)cc2C1=O", "inhibition": "-3.49%"},
      {"compound": "CCS(=O)(=O)Nc1ccc2c(c1)C(=O)N(C)[C@H]1CC[C@@H](CC(=O)N3CCCCC3)O[C@H]1CO2", "inhibition": "-0.234%"},
      {"compound": "O=C(c1ccccn1)N1CC2(C1)[C@@H](c1ccccc1)[C@@H](CO)N2C(=O)C1CCC1", "inhibition": "-1.3%"},
      {"compound": "COc1ccc(S(=O)(=O)N(C)C[C@H]2OCCCC[C@H](C)Oc3ccc(NC(=O)Nc4ccc5c(c4)OCO5)cc3C(=O)N([C@@H](C)CO)C[C@@H]2C)cc1", "inhibition": "15.8%"},
      {"compound": "CO[C@H]1CC[C@@H]2CCOc3c(C#N)cccc3C(=O)N(C)C[C@@H](OC)[C@H](C)C(=O)N(C)C[C@H]1O2", "inhibition": "0.229%"},
      {"compound": "CO[C@@H]1CN(C)C(=O)c2cc(NC(=O)Nc3cc(F)ccc3F)ccc2OC[C@H](C)N(C(=O)c2ccccn2)C[C@@H]1C", "inhibition": "-1.15%"},
      {"compound": "N[C@@H]1CC[C@H](CCn2cc(C3CC3)nn2)O[C@@H]1CO", "inhibition": "57.3% (active)"},
      {"compound": "Cc1ccccc1S(=O)(=O)N1[C@@H]2CNC[C@H]1C2c1ccc(-c2cccnc2)cc1", "note": "(stereo not given in full)", "inhibition": "-0.633% and -0.155%"},
      {"compound": "CN1[C@@H]2CN(C(=O)C3CCCCC3)c3ccccc3[C@@H]2[C@@H]1CO", "inhibition": "4.33%"},
      {"compound": "CN(C)CC(=O)N1[C@@H](CO)[C@H](c2ccccc2)C12CN(C(=O)c1cccc(F)c1)C2", "inhibition": "-0.471%"},
      {"compound": "CCCC(=O)N1CCC2(CC1)CN[C@H](CO)c1[nH]c3cc(OC)ccc3c12", "inhibition": "-0.39%"},
      {"compound": "CS(=O)(=O)N1CC2(C1)[C@H](c1ccccc1)[C@@H](CO)N2C(=O)c1ccccc1", "inhibition": "-0.995%"},
      {"compound": "CS(=O)(=O)Nc1ccc2c(c1)[C@@H]1C[C@H](CC(=O)NCc3ccccn3)O[C@@H](CO)[C@@H]1O2", "inhibition": "-0.895%"},
      {"compound": "CO[C@H]1CN(C)C(=O)c2ccc(NC(=O)C3CCC3)cc2OC[C@H](C)NC[C@@H]1C", "inhibition": "-0.842%"},
      {"compound": "CCCN1[C@@H]2c3ccc(-c4ccccc4)c(=O)n3C[C@@H]2[C@@H](CO)[C@@H]1C(=O)N(C)C", "inhibition": "0.941%"},
      {"compound": "COc1ccc2c3c(n(C)c2c1)[C@H](CO)N(C(=O)NC(C)C)CC31CCN(C(=O)NC(C)C)CC1", "inhibition": "0.238%"}
    ]}
  ]
}
